Source: ChEMBL document CHEMBL3351489, “Design, synthesis, and structure-activity relationships of a series of novel N-aryl-2-phenylcyclopropanecarboxamide that are potent and orally active orexin receptor antagonists” (Bioorg Med Chem, 2014)
In brackets after ≈: the same amount, converted by molar mass. Activity calls are given as the source filed them. The calls are words filed in the database; no cut-off is given here.

Tests used:
Orexin receptor type 2 = target: T1, Orexin receptor type 2 (Homo sapiens, UniProt O43614); experiment: Displacement of [125I]-Orexin A from human OX2R expressed in CHO cells after 30 mins by topcount analysis; assay type: cell-based
T1 sequence (O43614 whole entry): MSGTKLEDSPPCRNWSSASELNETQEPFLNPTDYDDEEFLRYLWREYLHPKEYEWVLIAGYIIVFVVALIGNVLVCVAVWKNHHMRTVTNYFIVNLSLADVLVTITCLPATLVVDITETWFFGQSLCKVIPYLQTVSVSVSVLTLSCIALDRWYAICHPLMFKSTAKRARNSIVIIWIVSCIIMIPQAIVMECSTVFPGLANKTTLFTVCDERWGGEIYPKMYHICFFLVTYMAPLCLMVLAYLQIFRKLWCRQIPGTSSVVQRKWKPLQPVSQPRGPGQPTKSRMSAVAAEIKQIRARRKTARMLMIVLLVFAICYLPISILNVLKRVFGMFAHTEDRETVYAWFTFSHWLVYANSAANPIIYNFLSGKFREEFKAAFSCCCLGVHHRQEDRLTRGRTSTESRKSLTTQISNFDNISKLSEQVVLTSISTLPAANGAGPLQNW

[1] = target: T2, Orexin/Hypocretin receptor type 1 (Homo sapiens, UniProt O43613); experiment: Displacement of [125I]-Orexin A from human OX1R expressed in CHO cells after 30 mins by topcount analysis; assay type: cell-based
T2 sequence (O43613 whole entry): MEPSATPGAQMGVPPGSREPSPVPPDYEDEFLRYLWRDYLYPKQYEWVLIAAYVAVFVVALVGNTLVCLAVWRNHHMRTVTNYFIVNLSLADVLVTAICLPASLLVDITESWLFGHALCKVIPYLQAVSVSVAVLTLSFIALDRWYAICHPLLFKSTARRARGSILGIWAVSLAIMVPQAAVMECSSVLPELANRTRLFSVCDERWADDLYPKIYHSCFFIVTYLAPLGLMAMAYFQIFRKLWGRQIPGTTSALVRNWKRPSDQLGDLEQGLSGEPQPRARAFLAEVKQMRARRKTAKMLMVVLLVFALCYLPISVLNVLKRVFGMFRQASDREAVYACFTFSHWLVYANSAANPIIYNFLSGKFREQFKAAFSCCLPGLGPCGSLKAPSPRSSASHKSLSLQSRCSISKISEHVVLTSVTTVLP
How it was run: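 Membranes from CHO cells expressing human OX1R, […] per well, in 25 mM HEPES pH 7.5 with MgCl2, CaCl2, 0.5% BSA, sodium azide, Tween 20; incubated with [125I]-orexin A 30 min at rt on scintillation plate, washed, counted. Nonspecific binding with excess unlabelled orexin A; % inhibition from DPM; mean of 3 wells, single measurement.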

[2] = Ratio of efflux ratio of permeability in pig LLC-MDR1 cells to efflux ratio of permeability in pig LLC-PK1 cells; assay type: ADME, cell-based, Sus scrofa
How it was run: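 LLC-PK1 and MDR1-transfected LLC-PK1 cells grown 5 days on porous inserts (5% CO2, 37 °C). Monolayers preincubated 2 h in HBSS with 10 mM HEPES; compound added apical or basal, 2 h at 37 °C. Receiver side sampled, quantified by LC/MS; Papp from permeated amount, time, initial concentration and membrane area.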

[3] = Aqueous solubility of the compound in PBS at pH 7.4 after 15 mins by HPLC method; assay type: physicochemical
Mus musculus [4] = experiment: Reduction in locomotor activity in ddY mouse model at 100 mg/kg, po after 1 hr; assay type: functional, organism-based; design: dose 100 mg/kg
How it was run: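 Male ddY mice kept on 12-h light/dark cycle; oral 10, 30 or 100 mg/kg (DMSO stock diluted twentyfold in 10% Cremophor EL/saline), n = 8 per dose, vehicle n = 16. Ambulation counted as infrared beam breaks in an open-field box over 1 h after dosing; mean ± SEM, one-way ANOVA with Dunnett versus vehicle.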

Mus musculus [5] = experiment: Induction of sleep in po dosed C57BL/6NCrlCrlj mouse assessed as reduction in wakefulness time up to 3 hrs by EEG/EMG analysis; assay type: functional, organism-based
How it was run: (§1)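 Mice with EEG/EMG recording dosed orally (30 or 100 mg/kg, vehicle 10% Cremophor EL, 5% DMSO in saline; n = 7) immediately before lights out. Signals sampled at 128 Hz, 50 Hz filtered; 10-s epochs auto-scored as wake, non-REM or REM, then checked by a blinded observer. Minutes summed hourly and over 3 h; one-way ANOVA with Dunnett versus vehicle.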

Mus musculus [6] = experiment: Induction of non-REM sleep in po dosed C57BL/6NCrlCrlj mouse up to 3 hrs by EEG/EMG analysis; assay type: functional, organism-based; how it was run: as §1
Mus musculus [7] = experiment: Induction of REM sleep in C57BL/6NCrlCrlj mouse at 30 to 100 mg/kg, po up to 3 hrs by EEG/EMG analysis; assay type: functional, organism-based; how it was run: as §1
[8] = Plasma concentration in C57BL/6N mouse at 100 mg/kg, po after 1 hr; assay type: ADME, organism-based; design: dose 100 mg/kg, route oral
How it was run: (§2)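 Male C57BL/6N mice given single oral 100 mg/kg (suspension in 0.5% methylcellulose, or saline/Cremophor EL/DMSO 85:10:5). At 1 or 3 h, CSF taken from cisterna magna under pentobarbital, then aortic blood for plasma. Samples protein-precipitated with methanol/acetonitrile plus propranolol internal standard; LC/MS/MS in positive MRM mode, 1/x²-weighted calibration; mean ± SEM.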

[9] = Plasma concentration in C57BL/6N mouse at 100 mg/kg, po after 3 hrs; assay type: ADME, organism-based; design: dose 100 mg/kg, route oral; how it was run: as §2
[10] = Drug uptake in CSF of C57BL/6N mouse at 100 mg/kg, po after 1 hr; assay type: ADME, organism-based, Cerebrospinal fluid; design: dose 100 mg/kg, route oral; settings: read-out: Drug uptake; how it was run: as §2
[11] = Drug uptake in CSF of C57BL/6N mouse at 100 mg/kg, po after 3 hrs; assay type: ADME, organism-based, Cerebrospinal fluid; design: dose 100 mg/kg, route oral; settings: read-out: Drug uptake; how it was run: as §2
Mus musculus [12] = experiment: Induction of sleep in C57BL/6NCrlCrlj mouse assessed as reduction in wakefulness time at 100 mg/kg up to 3 hrs by EEG/EMG analysis; assay type: functional, organism-based; design: dose 100 mg/kg
How it was run: (§3)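 Oral dosing immediately before lights out, vehicle 10% Cremophor EL, 5% DMSO in saline (n = 7 per group). EEG/EMG amplified, filtered (50 Hz line), sampled at 128 Hz. Recordings were scored automatically in 10-s epochs as wakefulness, non-REM or REM sleep and checked by a blinded observer. Minutes were summed over 3 h from dosing relative to vehicle, with one-way ANOVA and Dunnett test.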

Mus musculus [13] = experiment: Induction of non-REM sleep in C57BL/6NCrlCrlj mouse at 100 mg/kg up to 3 hrs by EEG/EMG analysis; assay type: functional, organism-based; design: dose 100 mg/kg; how it was run: as §3

SMILES	Ki (Orexin receptor type 2)	Ki [1]	Ratio [2]	solubility at 0.25 h [3]	further results
COc1ccc(OC[C@@]2(c3ccccc3)C[C@H]2C(=O)Nc2ccccn2)cc1	588 nM	5540 nM			
COc1ccc(OC[C@@]2(c3ccccc3)C[C@H]2C(=O)Nc2ccc(C#N)cn2)cc1OC (racemic)	14 nM	123 nM	1.1	22 µM (≈ 9.45 µg/mL)	
COc1ccc(OCC2(c3ccccc3)CC2C(=O)Nc2ccc(C#N)cn2)cc1OC (single isomer, unassigned; (-)) [listing 1 of 2 here]					Activity (Mus musculus [4]): Active; Activity (Mus musculus [5]): Dose-dependent effect; Activity (Mus musculus [6]): Dose-dependent effect; Activity (Mus musculus [7]): inactive
COc1ccc(OC[C@@]2(c3ccccc3)C[C@H]2CNc2ccccc2)cc1OC	4230 nM	4160 nM			
COc1ccc(OC[C@@]2(c3ccccc3)C[C@H]2C(=O)Nc2cc(C#N)ccn2)cc1OC	34 nM	103 nM	1	10 µM (≈ 4.29 µg/mL)	
COc1ccc(OCC2(c3ccccc3)CC2C(=O)Nc2ccc(C#N)cn2)cc1OC (single isomer, unassigned; (-)) [listing 2 of 2 here]	5 nM	106 nM	1.1	15 µM (≈ 6.44 µg/mL)	concentration at 1 h [8]: 9.9 µM; concentration at 3 h [9]: 3.74 µM; concentration at 1 h [10]: 245 nM; concentration at 3 h [11]: 94 nM
COc1ccc(OC[C@@]2(c3ccccc3)C[C@H]2C(=O)Cc2ccccc2)cc1OC	> 10000 nM	> 10000 nM			
COc1ccc(OC[C@@]2(c3ccccc3)C[C@H]2C(=O)c2ccccc2)cc1OC	8650 nM	> 10000 nM			
COc1ccc([C@]2(COc3ccccc3)C[C@H]2C(=O)Nc2ccccn2)cc1OC	129 nM	> 10000 nM			
COc1ccc(OC[C@@]2(c3ccccc3)C[C@H]2C(=O)N2CCCc3ccccc32)cc1OC	> 10000 nM	> 10000 nM			
COCc1ccc(OC[C@@]2(c3ccccc3)C[C@H]2C(=O)Nc2ccccn2)cc1OC	3340 nM	772 nM			
COc1ccc(OC[C@@]2(c3ccccc3)C[C@H]2C(=O)N(C)c2ccccc2)cc1OC	4680 nM	7540 nM			
COc1ccc(OC[C@@]2(c3ccccc3)C[C@H]2C(=O)Nc2cccnc2)cc1OC	51 nM	206 nM	3.4		
COc1ccc(OCC2(c3ccccc3)CC2C(=O)Nc2ccc(C#N)cn2)cc1OC (single isomer, unassigned; (+))	> 2000 nM	> 2000 nM			
COc1cccc(OC[C@@]2(c3ccccc3)C[C@H]2C(=O)Nc2ccccn2)c1	1330 nM	> 10000 nM			
COCc1cc(OC[C@@]2(c3ccccc3)C[C@H]2C(=O)Nc2ccccn2)ccc1OC	384 nM	747 nM			
COc1ccc(OC[C@@]2(c3ccccc3)C[C@H]2C(=O)Nc2nc(C)cs2)cc1OC	14 nM	832 nM	1.5	11 µM (≈ 4.67 µg/mL)	
COc1ccc(OC[C@@]2(c3ccccc3)C[C@H]2C(=O)Nc2ccccc2)cc1OC	7.2 nM	7.2 nM	0.6	2 µM (≈ 0.807 µg/mL)	
COc1ccc(OC[C@@]2(c3ccccc3)C[C@H]2C(=O)Nc2ccncc2)cc1OC	85 nM	1420 nM	4.9		
COc1ccc(OC[C@@]2(c3ccccc3)C[C@H]2C(=O)Nc2ccccn2)cc1OC	36 nM	1070 nM	0.9	32 µM (≈ 12.9 µg/mL)	
Cc1nc(C(=O)N2CCCC[C@H]2CNC(=O)c2cccc3occc23)c(-c2ccc(F)cc2)s1 [SB-649868]	8.5 nM				
O=C(Nc1ccccn1)[C@@H]1C[C@@]1(COc1ccccc1)c1ccccc1	967 nM	6840 nM			
COc1ccc(OC[C@@]2(c3ccccc3)C[C@H]2C(=O)NC2CCCCC2)cc1OC	7850 nM	2990 nM			
Cc1ccc(-c2nc3ccc(C)cn3c2CC(=O)N(C)C)cc1					Activity (Mus musculus [12]): Active; Activity (Mus musculus [13]): Active
COc1ccc(OC[C@@]2(c3ccccc3)C[C@H]2C(=O)Nc2cc(C)on2)cc1OC	28 nM	505 nM		< 1 µM	
COc1ccc(OC[C@@]2(c3ccccc3)C[C@H]2C(=O)Nc2ncc(C)s2)cc1OC	35 nM	291 nM	2.4	< 1 µM	
